ChEMBL document CHEMBL1154191, “Evaluation of spirocyclic 3-(3-fluoropropyl)-2-benzofurans as sigma1 receptor ligands for neuroimaging with positron emission tomography” (J Med Chem, 2009)

Tests used:
Cerebellum = assay: Biodistribution in CD1 mouse cerebellum assessed per gram of wet tissue at 400 to 600 kBq, iv after 5 mins post-injection by gamma counting; format: ADME, organism-based; conditions: in vivo
Method in brief: (§1)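 Female CD-1 mice (~8-12 weeks, 20-28 g) were fasted 24 h with free water. Conscious mice got 400-600 kBq [¹⁸F] tracer in saline by tail vein. At 5, 30, 60 or 120 min (n=4-5 per time) they were anesthetized, blood and urine sampled, then killed by cervical dislocation. Organs were weighed and γ-counted, giving % ID/g wet tissue.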

Muscle tissue = assay: Biodistribution in CD1 mouse muscle assessed per gram of wet tissue at 400 to 600 kBq, iv after 5 mins post-injection by gamma counting; format: ADME, organism-based; conditions: in vivo
Method in brief: (§2)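 Female CD-1 mice (~8-12 weeks, 20-28 g), habituated ≥48 h and fasted 24 h with water available. The [18F] tracer (>150 GBq/μmol at end of synthesis) was given in 200 μL saline into the tail vein of conscious animals. At each time point, n=4-5, mice were anaesthetised, blood and urine sampled, then killed by cervical dislocation. Organs were weighed and γ-counted, and values calculated as % ID/g wet tissue.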

Heart [1] = assay: Biodistribution in CD1 mouse heart assessed per gram of wet tissue at 400 to 600 kBq, iv after 60 mins post-injection by gamma counting in presence of 1 mg/kg, ip sigma 1/sigma 2 receptor antagonist haloperidol treated before compound addition; format: organism-based; parameters: dose 1 mg/kg, route intravenous; conditions: in vivo, 1 h
Method in brief: (§3)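 Blocking arm in fasted female CD-1 mice (n=5). […] Animals were killed at 60 min post-injection, and organs were weighed and γ-counted as % ID/g wet tissue. Percent change was taken against the 60 min control group, with two-tailed unpaired Student's t test.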

Heart [2] = assay: Biodistribution in CD1 mouse heart assessed per gram of wet tissue at 400 to 600 kBq, iv after 5 mins post-injection by gamma counting; format: ADME, organism-based; conditions: in vivo; method in brief: as §1
[3] = Metabolic stability in CD1 mouse brain at 200 to 300 MBq, iv after 60 mins post-injection by supelcosil C18 HPLC and TLC-radiochromatography; format: ADME, organism-based; conditions: read-out: Stability
Method in brief: (§4)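 Mice received 200-300 MBq [18F] tracer in 200 μL 0.9% saline via the tail vein, and samples were taken at 45 and 60 min (n=2 per time). Plasma was obtained by centrifugation (2000g, 4 °C, 10 min); brain and liver were homogenised in ice-cold 50 mM TRIS-HCl pH 7.4. Samples were precipitated with ice-cold MeCN and centrifuged (4000g, 4 °C, 15 min), and supernatants were analysed by gradient radio-HPLC and radio-TLC, with HPLC fractions γ-counted.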

Mus musculus = assay: Plasma concentration in CD1 mouse assessed per gram of wet tissue at 400 to 600 kBq, iv after 60 mins post-injection by gamma counting; format: ADME, organism-based; conditions: in vivo, 1 h
Method in brief: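 Female CD-1 mice (~8-12 weeks, 20-28 g), fasted 24 h with free access to water. 400-600 kBq [18F] tracer in 200 μL saline given by tail vein to conscious mice. At 5, 30, 60 or 120 min pi (n=4-5 per time) mice anaesthetised, blood taken, then euthanised. Samples weighed, γ-counted, %ID/g wet tissue calculated.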

[4] = Biodistribution in CD1 mouse adrenal gland assessed per gram of wet tissue at 400 to 600 kBq, iv after 5 mins post-injection by gamma counting; format: ADME, organism-based; conditions: in vivo; method in brief: as §1
Pancreas [5] = assay: Biodistribution in CD1 mouse pancreas assessed per gram of wet tissue at 400 to 600 kBq, iv after 60 mins post-injection by gamma counting in presence of 1 mg/kg, ip sigma 1/sigma 2 receptor antagonist haloperidol treated before compound addition; format: organism-based; parameters: route intravenous; conditions: in vivo, 1 h
Method in brief: (§5)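 They were killed at 60 min pi, and organs were weighed and γ-counted as % ID/g wet tissue. Comparison with controls used Student's t test (independent, two-tailed).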

Spleen = assay: Biodistribution in CD1 mouse spleen assessed per gram of wet tissue at 400 to 600 kBq, iv after 30 mins post-injection by gamma counting; format: ADME, organism-based; conditions: in vivo, 0.5 h; method in brief: as §2
Pancreas [6] = assay: Drug uptake in CD1 mouse pancreas at 400 to 600 kBq, iv after 120 mins post-injection by gamma counting relative to initial uptake; format: ADME, organism-based; conditions: in vivo, 2 h
Method in brief: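 Organ % ID/g was measured by γ-counting after tail-vein injection of 400-600 kBq [18F] tracer in saline to fasted female CD-1 mice (n=4-5 per time). The 120 min pi value is expressed relative to the initial (5 min pi) uptake.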

Brain [7] = assay: Biodistribution in CD1 mouse brain assessed per gram of wet tissue at 400 to 600 kBq, iv after 60 mins post-injection by gamma counting in presence of 1 mg/kg, ip sigma 1/sigma 2 receptor antagonist haloperidol treated before compound addition; format: organism-based; parameters: dose 1 mg/kg, route intravenous; conditions: in vivo, 1 h; method in brief: as §3
Femur = assay: Biodistribution in CD1 mouse femur assessed per gram of wet tissue at 400 to 600 kBq, iv after 30 mins post-injection by gamma counting; format: ADME, organism-based; conditions: in vivo, 0.5 h; method in brief: as §1
Kidney [8] = assay: Biodistribution in CD1 mouse kidney assessed per gram of wet tissue at 400 to 600 kBq, iv after 120 mins post-injection by gamma counting; format: ADME, organism-based; conditions: in vivo, 2 h; method in brief: as §1
Brain [9] = assay: Biodistribution in CD1 mouse brain assessed per gram of wet tissue at 400 to 600 kBq, iv after 120 mins post-injection by gamma counting; format: ADME, organism-based; conditions: in vivo, 2 h; method in brief: as §1
[10] = Biodistribution in CD1 mouse gonad assessed per gram of wet tissue at 400 to 600 kBq, iv after 60 mins post-injection by gamma counting; format: ADME, organism-based; conditions: in vivo, 1 h; method in brief: as §1
[11] = Metabolic stability in CD1 mouse plasma at 200 to 300 MBq, iv after 60 mins post-injection by supelcosil C18 HPLC and TLC-radiochromatography; format: ADME, organism-based; conditions: read-out: Stability; method in brief: as §4
Blood = assay: Biodistribution in CD1 mouse blood assessed per gram of wet tissue at 400 to 600 kBq, iv after 60 mins post-injection by gamma counting; format: ADME, organism-based; conditions: in vivo, 1 h; method in brief: as §1
Lung = assay: Biodistribution in CD1 mouse lung assessed per gram of wet tissue at 400 to 600 kBq, iv after 60 mins post-injection by gamma counting; format: ADME, organism-based; conditions: in vivo, 1 h; method in brief: as §2
[12] = Biodistribution in CD1 mouse urine assessed as per gram of wet bladder at 400 to 600 kBq, iv after 60 mins post-injection by gamma counting; format: ADME, organism-based; conditions: in vivo, 1 h; method in brief: as §2
[13] = N-octanol-phosphate buffer distribution coefficient, log D in three buffered solution by shake flask method; format: physicochemical
Method in brief: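 [18F]-labelled tracer partitioned between n-octanol and Sorensen's phosphate buffer (50 mM, pH 7.2), Dulbecco's PBS (pH 7.2) or TRIS-HCl (30 mM, pH 7.2). Conventional shake-flask method, multiple distribution in duplicates, n = 50 in total.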

Intestine = assay: Biodistribution in CD1 mouse intestine assessed per gram of wet tissue at 400 to 600 kBq, iv after 60 mins post-injection by gamma counting; format: ADME, organism-based; conditions: in vivo, 1 h; method in brief: as §1
[14] = Biodistribution in CD1 mouse thymus assessed per gram of wet tissue at 400 to 600 kBq, iv after 60 mins post-injection by gamma counting in presence of 1 mg/kg, ip sigma 1/sigma 2 receptor antagonist haloperidol treated before compound addition; format: organism-based; parameters: route intravenous; conditions: in vivo, 1 h; method in brief: as §5
Kidney [15] = assay: Biodistribution in CD1 mouse kidney assessed per gram of wet tissue at 400 to 600 kBq, iv after 60 mins post-injection by gamma counting in presence of 1 mg/kg, ip sigma 1/sigma 2 receptor antagonist haloperidol treated before compound addition; format: organism-based; parameters: dose 1 mg/kg, route intravenous; conditions: in vivo, 1 h; method in brief: as §3
[16] = Biodistribution in CD1 mouse thymus assessed per gram of wet tissue at 400 to 600 kBq, iv after 30 mins post-injection by gamma counting; format: ADME, organism-based; conditions: in vivo, 0.5 h; method in brief: as §2

Work on [18F]CCCC1OC2(CCN(Cc3ccccc3)CC2)c2ccccc21 (centres undefined) yielded a Drug uptake (Cerebellum) of 4.62 %ID, a Drug uptake (Muscle tissue) of 2.18 %ID and a Drug uptake (Heart [1]) of 1.09 %ID. The Drug uptake (Heart [2]) was 6.52 %ID, the remaining at 1 h [3] was no less than 95% and the Drug uptake (Mus musculus) was 0.52 %ID. For the same compound, the Drug uptake [4] was 10.6 %ID, the Drug uptake (Pancreas [5]) was 3.05 %ID and the Drug uptake (Spleen) was 5.86 %ID. It also gave a Drug uptake (Pancreas [6]) greater than 70%, a Drug uptake (Brain [7]) of 0.54 %ID and a Drug uptake (Femur) of 3.79 %ID. The Drug uptake (Kidney [8]) was 3.68 %ID, the Drug uptake (Brain [9]) was 2.14 %ID and the Drug uptake [10] was 4.22 %ID. The remaining at 1 h [11] was greater than 85%, the Drug uptake (Blood) was 0.37 %ID and the Drug uptake (Lung) was 4.64 %ID. It also gave a Drug uptake [12] of 7.84 %ID, a logD [13] of 3.03 and a Drug uptake (Intestine) of 6.59 %ID. The Drug uptake [14] was 2.36 %ID, the Drug uptake (Kidney [15]) was 3.42 %ID and the Drug uptake [16] was 3.26 %ID.
